Reference: article PMC8903082 (Journal of medicinal chemistry, 2020)

Assays:
red blood cells of mice = assay: Hemolytic assay; type: cell-based; settings: 37 °C, 1 h, testing range up to 250 μg/mL
MRSA [1] = assay: Time-kill study, MRSA; type: cell-based, Staphylococcus aureus; settings: concentrations of 24 and 48 μg/mL
Outline: (§1)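 Overnight TSB cultures (37 °C, shaking) were subcultured 6 h to mid-log phase. Suspensions at 10^6 CFU/mL were exposed to the test compound at 37 °C for 10, 30, 60 and 120 min (E. coli 12, 24, 48 μg/mL; MRSA 6, 12, 24, 48 μg/mL). Untreated bacteria served as controls. Samples were diluted (MRSA 10^2-fold, E. coli 10^4-fold) and plated on TSB agar for 20 h at 37 °C. Colonies were counted against time. Three repeats.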

E. coli [2] = assay: Time-kill study, E. coli; type: cell-based, Escherichia coli; settings: concentrations of 24 and 48 μg/mL
Outline: as §1

MRSA [3] = assay: Drug resistance study; type: cell-based, Staphylococcus aureus; settings: 13 passages
[4] = system: E. coli biofilm formation; assay: Biofilm prevention study; type: cell-based; settings: Escherichia coli, 48 h, read-out: Inhibition of E. coli biofilm formation
MRSA [5] = assay: Fluorescence microscopy; type: cell-based, Staphylococcus aureus; settings: 2 × MIC, 2 h
E. coli [6] = assay: Fluorescence microscopy; type: cell-based, Escherichia coli; settings: 2 × MIC, 2 h
E. coli [7] = assay: Membrane depolarization study, DiSC3; type: cell-based, Escherichia coli; settings: 0.5 ×, 1 ×, 2 × and 4 × MIC
MRSA [8] = type: cell-based, Staphylococcus aureus; settings: not told
E. coli [9] = assay: Inner membrane permeabilization; type: cell-based, Escherichia coli; settings: 2-fold MIC
Outline: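 Mid-log E. coli was pelleted at 1000g, washed three times and resuspended to 10^6 CFU/mL in 5 mM HEPES/5 mM glucose (1:1). It was mixed with PI from a 10 μM solution. Fluorescence (ex 535, em 617 nm) was read every 2 min for about 8 min. The test compound was then added and reading continued for 12 min. The negative control received water. Three repeats.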

MRSA [10] = assay: TEM study, MRSA; type: cell-based, Staphylococcus aureus; settings: 6 μg/mL, 2 h
Outline: (§2)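 Cells were prepared at 10^6 CFU/mL as for MIC testing and treated with the test compound for 2 h at 37 °C; untreated controls ran alongside. Cells were pelleted, washed three times in PBS and resuspended in deionised water. They were dropped on grids, blotted, dried 30 s at 50 °C under vacuum, and imaged by TEM at 60 kV.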

E. coli [11] = assay: TEM study, E. coli; type: cell-based, Escherichia coli; settings: 12 μg/mL, 2 h
Outline: as §2

CCCCCCCCCC(=O)N[C@@H](CCCCN)CN1CC(=O)N(c2ccc(N3CN(C[C@H](CCCCN)NC(=O)CCCCCCCCC)CC3=O)cc2)C1 [Compound 3, N,N'-((2S,2'S)-(1,4-Phenylenebis(4-oxoimidazolidine-3,1-diyl))-bis(6-aminohexane-1,2-diyl))bis(decanamide)]
Hemolysis (HC50) (red blood cells of mice): >250 µg/mL
Time to thoroughly eliminate MRSA (MRSA [1]): ≤ 60 min
Time required for eradicating E. coli (E. coli [2]): 30 min
Fold increase in MIC toward MRSA (MRSA [3]): remained almost unchanged
inhibition at 3 µg/mL [4]: > 55%
DAPI/PI staining of MRSA (membrane integrity) (MRSA [5]): blue and red fluorescence were all observed
DAPI/PI staining of E. coli (membrane integrity) (E. coli [6]): blue and red fluorescence were all observed
Membrane depolarization, DiSC3(5) fluorescence intensity (E. coli [7]): increase in a concentration-dependent manner
Inner membrane permeabilization of MRSA (PI fluorescence) (MRSA [8]): permeabilized fast
Inner membrane permeabilization of E. coli (PI fluorescence) (E. coli [9]): permeabilized fast
Cell membrane morphology of MRSA (TEM) (MRSA [10]): their membrane was all dispersed
Cell membrane morphology of E. coli (TEM) (E. coli [11]): their membrane was all dispersed

NCCCC[C@@H](CN1CC(=O)N(c2ccc(N3CN(C[C@H](CCCCN)NC(=O)Cc4ccc5ccccc5c4)CC3=O)cc2)C1)NC(=O)Cc1ccc2ccccc2c1 [Compound 8, N,N'-((2S,2'S)-(1,4-Phenylenebis(4-oxoimidazolidine-3,1-diyl))-bis(6-aminohexane-1,2-diyl))bis(2-(naphthalen-2-yl)acetamide)]
Hemolysis (HC50) (red blood cells of mice): >250 µg/mL

CCn1cc(C(=O)O)c(=O)c2cc(F)c(N3CCNCC3)cc21 [norfloxacin, reference compound]
Fold increase in MIC toward MRSA (MRSA [3]): more than 22 fold

CCCCCCCCCC(=O)N[C@@H](CCCCN)CNCC(=O)Nc1ccc(NC(=O)CNC[C@H](CCCCN)NC(=O)CCCCCCCCC)cc1 [Compound 11, N,N'-((2S,2'S)-(((1,4-Phenylenebis(azanediyl))bis(2-oxoethane-2,1-diyl))bis(azanediyl))bis(6-aminohexane-1,2-diyl))bis-(decanamide)]
Hemolysis (HC50) (red blood cells of mice): >250 µg/mL

CCCCCCCC(=O)N[C@@H](CCCCN)CN1CC(=O)N(c2ccc(N3CN(C[C@H](CCCCN)NC(=O)CCCCCCC)CC3=O)cc2)C1 [Compound 2, N,N'-((2S,2'S)-(1,4-Phenylenebis(4-oxoimidazolidine-3,1-diyl))-bis(6-aminohexane-1,2-diyl))dioctan amide]
Hemolysis (HC50) (red blood cells of mice): >250 µg/mL

CCCCCCCCCCCCCCCC(=O)N[C@@H](CCCCN)CN1CC(=O)N(c2ccc(N3CN(C[C@H](CCCCN)NC(=O)CCCCCCCCCCCCCCC)CC3=O)cc2)C1 [Compound 6, N,N'-((2S,2'S)-(1,4-Phenylenebis(4-oxoimidazolidine-3,1-diyl))-bis(6-aminohexane-1,2-diyl))dipalmitamide]
Hemolysis (HC50) (red blood cells of mice): >250 µg/mL

NCCCC[C@@H](CN1CC(=O)N(c2ccc(N3CN(C[C@H](CCCCN)NC(=O)CC45C[C@H]6C[C@@H](C4)C[C@@H](C5)C6)CC3=O)cc2)C1)NC(=O)CC12C[C@H]3C[C@@H](C1)C[C@@H](C2)C3 [Compound 7, N,N'-((2S,2'S)-(1,4-Phenylenebis(4-oxoimidazolidine-3,1-diyl))-bis(6-aminohexane-1,2-diyl))bis(2-((3S,5S,7S)-adamantan-1-yl)-acetamide)]
Hemolysis (HC50) (red blood cells of mice): >250 µg/mL

CCCCCCCCCC(=O)N[C@@H](Cc1ccccc1)CN1CC(=O)N(c2ccc(N3CN(C[C@H](Cc4ccccc4)NC(=O)CCCCCCCCC)CC3=O)cc2)C1 [Compound 10, N,N'-((2S,2'S)-(1,4-Phenylenebis(4-oxoimidazolidine-3,1-diyl))-bis(3-phenylpropane-1,2-diyl))bis(decanamide)]
Hemolysis (HC50) (red blood cells of mice): >250 µg/mL

CCCCCCCCCCCCCC(=O)N[C@@H](CCCCN)CN1CC(=O)N(c2ccc(N3CN(C[C@H](CCCCN)NC(=O)CCCCCCCCCCCCC)CC3=O)cc2)C1 [Compound 5, N,N'-((2S,2'S)-(1,4-Phenylenebis(4-oxoimidazolidine-3,1-diyl))-bis(6-aminohexane-1,2-diyl))ditetradecanamide]
Hemolysis (HC50) (red blood cells of mice): >250 µg/mL

NCCCC(=O)N[C@@H](Cc1ccccc1)CN1CC(=O)N(c2ccc(N3CN(C[C@H](Cc4ccccc4)NC(=O)CCCN)CC3=O)cc2)C1 [Compound 9, N,N'-((2S,2'S)-(1,4-Phenylenebis(4-oxoimidazolidine-3,1-diyl))-bis(3-phenylpropane-1,2-diyl))bis(4-aminobutanamide)]
Hemolysis (HC50) (red blood cells of mice): >250 µg/mL

CCCCCCCCCCCC(=O)N[C@@H](CCCCN)CN1CC(=O)N(c2ccc(N3CN(C[C@H](CCCCN)NC(=O)CCCCCCCCCCC)CC3=O)cc2)C1 [Compound 4, N,N'-((2S,2'S)-(1,4-Phenylenebis(4-oxoimidazolidine-3,1-diyl))-bis(6-aminohexane-1,2-diyl))didodecanamide]
Hemolysis (HC50) (red blood cells of mice): >250 µg/mL

CCCCCC(=O)N[C@@H](CCCCN)CN1CC(=O)N(c2ccc(N3CN(C[C@H](CCCCN)NC(=O)CCCCC)CC3=O)cc2)C1 [Compound 1, N,N'-((2S,2'S)-(1,4-Phenylenebis(4-oxoimidazolidine-3,1-diyl))-bis(6-aminohexane-1,2-diyl))dihexan amide]
Hemolysis (HC50) (red blood cells of mice): >250 µg/mL
